A short description of experiment [1]: inhibitors of TNFa-induced NFkB p65 translocation, primary screen, imaging, HUVEC, MLSMR starter and 10KST1 sets (AID 438;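 active = inhibition above 20% together with a positive visual image hit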;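 note: compound added about 3h40 before a 20 min TNFalpha stimulation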;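 for inhibition: signal is the nuclear over cytoplasmic p65 intensity ratio per well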). Particulars: HUVEC TNFa-induced p65 nuclear translocation; cell count: measured here: nuclei count (cytotoxicity indicator), at 2.08 µM; inhibition: at 2 µM, stronger effect = higher value, 0% TNFa-plus-vehicle, 100% no-TNFa wells.
Experiment [2] in a line: reduction of polyQ htt aggregates in cells – imaging, exon1htt(103Q)mCFP cells, high-content imaging, primary screen (AID 483).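 For nuclei count: percent of the per-plate median nuclei count of sample wells.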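 Note: compound exposure lasted 3 days before fixation.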 Particulars: exon1htt(103Q)mCFP cell line, aggregate imaging, at 2 µM; inhibition of aggregation: stronger effect = higher value; nuclei count: measured here: cell count, toxicity.
The nature of experiment [3]: endothelial E-selectin expression blockers – imaging, HUVEC, immunofluorescence, MLSMR starter and 10KST1 sets, primary screen (AID 487;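 active = visually confirmed hit in the image check and inhibition above 20%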;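 for inhibition: signal is fraction of cell area covered by stained E-selectin grains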;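 for nuclei count: 100% = median nuclei count of all wells on the same plate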). Particulars: HUVEC TNFalpha-induced E-selectin immunofluorescence imaging, at 2 µM; inhibition: stronger effect = higher value; nuclei count: measured here: cell number, toxicity.
For experiment [4], the target named is Voltage-gated potassium channel subunit beta-2 (Rattus norvegicus) (UniProt P62483). Briefly: inhibitors of rat Kvbeta2 reductase activity – biochemical, NADPH fluorescence, primary screen (AID 622;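 active = fluorescence slope higher than the sample average by over 3 SD, cut at about -0.22 in these data, passing the limit was not always enough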;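 note: slope of raw intensity against log time taken from 70 to 1610 s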). The settings on record: recombinant KvBeta, 4-cyanobenzaldehyde reduction, at 10 µM, stronger effect = higher value.
Voltage-gated potassium channel subunit beta-2 (Rattus norvegicus), sequence (P62483 whole entry, looked up): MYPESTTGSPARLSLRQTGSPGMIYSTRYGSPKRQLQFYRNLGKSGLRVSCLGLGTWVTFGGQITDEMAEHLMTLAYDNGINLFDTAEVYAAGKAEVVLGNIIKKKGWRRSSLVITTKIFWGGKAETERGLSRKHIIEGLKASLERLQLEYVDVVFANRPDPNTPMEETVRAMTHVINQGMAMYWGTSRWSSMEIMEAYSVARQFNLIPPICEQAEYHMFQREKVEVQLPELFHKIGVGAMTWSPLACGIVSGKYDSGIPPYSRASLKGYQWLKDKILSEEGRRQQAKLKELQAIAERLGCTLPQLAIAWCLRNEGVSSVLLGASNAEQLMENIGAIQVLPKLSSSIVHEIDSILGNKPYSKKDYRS
Experiment [5] shares this target. Briefly: enhancers of rat Kvbeta2 NADPH turnover – biochemical, NADPH fluorescence, primary screen (AID 623;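 active = NADPH fluorescence slope more negative than the mean of all samples by about 3 SD, 99.7% confidence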;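 note: fluorescence intensity change per second fitted from 20 to 320 s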). Particulars: Recombinant KvBeta, NADPH fluorescence decrease slope, 10 min; at 10 µM; stronger effect = lower value.
The target in experiment [6] is Muscarinic acetylcholine receptor M4 (Homo sapiens) (UniProt P08173). The experiment in a line: M4-linked GIRK flux change, two-sided – cell-based, HEK293 M4/GIRK, thallium flux, BTC-AM, M4 allosteric agonist project, primary screen (AID 625;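 active = fluorescence slope after compound addition differing from the mean of all tested samples at 99.7% confidence, mostly higher but some lower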;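 note: thallium influx through GIRK channels coupled to M4 in HEK293 cells with BTC-AM dye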). Particulars: at 10 µM, actives lie on both sides. The method, boiled down: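 Material – HEK293 cells with M4 receptor and GIRK channels · Buffer or medium – pH 7.3 thallium assay buffer · Doses – one dose, 10 µM final · Timing – cells overnight at 37 °C, BTC-AM loading 1 h, reads 2 min total · Measured by – kinetic fluorescence with BTC-AM dye · Controls – carbachol and DMSO controls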
Muscarinic acetylcholine receptor M4 (Homo sapiens), sequence (P08173 whole entry, looked up): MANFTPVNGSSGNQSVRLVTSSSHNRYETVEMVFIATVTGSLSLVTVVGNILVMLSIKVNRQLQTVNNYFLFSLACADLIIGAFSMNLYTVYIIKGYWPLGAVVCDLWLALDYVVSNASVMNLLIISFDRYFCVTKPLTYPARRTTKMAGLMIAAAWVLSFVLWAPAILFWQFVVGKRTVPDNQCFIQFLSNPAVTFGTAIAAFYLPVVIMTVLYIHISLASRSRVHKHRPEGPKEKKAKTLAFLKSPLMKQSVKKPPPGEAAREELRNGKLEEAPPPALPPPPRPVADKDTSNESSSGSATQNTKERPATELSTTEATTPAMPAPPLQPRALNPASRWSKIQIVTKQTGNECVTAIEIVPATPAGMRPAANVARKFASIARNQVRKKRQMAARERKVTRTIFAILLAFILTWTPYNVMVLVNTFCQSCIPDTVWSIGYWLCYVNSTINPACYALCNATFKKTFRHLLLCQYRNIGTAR

Experiment [7] can be described thus: blockers of RIG-like receptor reporter activation – cell-based, Sendai virus stimulus, luciferase, 10K MLSCN set, TLR/RLR signaling modifier project, primary screen (AID 602276;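 active = inhibition at or above 50% at 10 µM; inactive = inhibition below 50%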;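 note: firefly luciferase from ISG56 promoter only with Renilla not read in this screen; 0% = Sendai virus plus DMSO and 100% = medium plus DMSO without virus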). Particulars: HEK293 RL24 IRF3 luciferase reporter, at 10 µM, stronger effect = higher value. In general terms: A reporter such as luciferase makes a cellular process visible.
Experiment [8] is described as follows: TLR3 IRF3 reporter activation blockers – cell-based, poly I:C stimulus, luciferase, 10K MLSCN set, primary screen (AID 602277;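 active = inhibition of the reporter signal at or above 50%; inactive = inhibition below 50%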). Particulars: HEK293-TLR3 RL24 IRF3 luciferase reporter, at 10 µM, stronger effect = higher value.

Activity calls are given as the source filed them.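 Rule for the calls, unless noted: active = visual image review flags a hit and inhibition of aggregation exceeds 20%; inconclusive = visual hit but inhibition at or below 20%; inactive = no hit on visual image review.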

A word on the inhibition: it is the relative decrease from the control value, in per cent. With `Nc1nc(N)nc(-c2ccccc2)n1`, in experiment [1], the cell count amounted to 402. Further, the inhibition in experiment [1] is 6% (inactive); in experiment [3], 22.3% (inactive); in experiment [7] it was 13.8% (inactive); in experiment [8] it was 13.5% (inactive). Further, the inhibition of aggregation in experiment [2] is 12% (inactive). Further, the nuclei count is 91.3% in experiment [2] and 102% in experiment [3]. Also, the fluorescence slope in experiment [4] is -0.599 (inactive); in experiment [6], 0.00335 (inactive). Also, the NADPH fluorescence slope in experiment [5] is -3.3e-05 (inactive).

Consider `Cc1ccc(-c2cc(C(F)F)nc(N3CCC(C)CC3)n2)cc1`, for which the cell count in experiment [1] was found to be 653. In addition, the inhibition in experiment [1] was -35.4% (inactive); in experiment [3], -81.9% (inactive); in experiment [7], 4.72% (inactive); in experiment [8], -1.99% (inactive). Further, in experiment [2], the inhibition of aggregation is -11.6% (inactive). The nuclei count in experiment [2] worked out at 102%; in experiment [3], 117%. Further, the fluorescence slope is -0.432 (inactive) in experiment [4] and 0.00777 (inactive) in experiment [6]. Moreover, in experiment [5], the NADPH fluorescence slope is -1.2e-05 (inactive).

For the compound `CCCCC(NC(C)=O)c1nc2ccccc2n1CCC` (centres undefined), the cell count in experiment [1] is 294. In addition, the inhibition in experiment [1] was -3.7% (inactive); in experiment [3], 37.8% (inactive); in experiment [7], 22.7% (inactive); in experiment [8], 16.8% (inactive). Further, in experiment [2], the inhibition of aggregation was 24.6% (inactive). For the same compound, the nuclei count in experiment [2] is 82.4%; in experiment [3], 94.3%. In addition, the results for the fluorescence slope in experiment [4] and in experiment [6] were -0.454 (inactive) and 0.00541 (inactive), respectively. In experiment [5], the NADPH fluorescence slope was -2.6e-05 (inactive).

`Cc1ccc(-n2nc(C(=O)N3CCN(C)CC3)c3c4ccccc4n(C)c3c2=O)cc1`: the cell count in experiment [1] was 264. Also, the inhibition in experiment [1] is 5.9% (inactive); in experiment [3], -38.3% (inactive); in experiment [7], 19.7% (inactive); in experiment [8] it was 35.7% (inactive). In experiment [2], the inhibition of aggregation was -10.3% (inactive). Besides, the nuclei count in experiment [2] is 90.9%; in experiment [3], 119%. Further, the fluorescence slope in experiment [4] was -0.523 (inactive); in experiment [6], 0.00583 (inactive). Besides, the NADPH fluorescence slope in experiment [5] was -2e-05 (inactive).

In the case of `CC(C(=O)OCn1nnc2ccccc2c1=O)N1C(=O)c2ccccc2C1=O` (centres undefined), in experiment [1], the cell count came to 532. Also, the inhibition in experiment [1] is -15.6% (inactive); in experiment [3] it was 15.7% (inactive); in experiment [7], 12.3% (inactive); in experiment [8], 21.1% (inactive). Besides, in experiment [2], the inhibition of aggregation was 13.2% (inactive). Besides, the results for the nuclei count in experiment [2] and in experiment [3] were 84.6% and 76.4%, respectively. For the same compound, the fluorescence slope was -0.62 (inactive) in experiment [4] and 0.00486 (inactive) in experiment [6]. Moreover, the NADPH fluorescence slope in experiment [5] was 2e-05 (inactive).

`C#CC(CO)N(CCN(Cc1ccccc1)C(C#C)CO)Cc1ccccc1` (centres undefined): the cell count in experiment [1] is 370. For the same compound, the inhibition in experiment [1] is 1.8% (inactive); in experiment [3], -29.5% (inactive); in experiment [7], 15.5% (inactive); in experiment [8] it was 20.6% (inactive). For the same compound, the inhibition of aggregation in experiment [2] is -12.5% (inactive). Further, the figures for the nuclei count in experiment [2] and in experiment [3] were 104% and 112%, respectively. Moreover, the fluorescence slope in experiment [4] was -0.329 (inactive); in experiment [6] it was 0.00458 (inactive). Also, the NADPH fluorescence slope in experiment [5] is -5.4e-05 (inactive).

`CC(=O)Nc1ccc(N2CCN(Cc3ccccc3F)CC2)cc1`: the cell count in experiment [1] worked out at 452. The inhibition in experiment [1] was 19.4% (inactive); in experiment [3] it was 34.5% (inactive); in experiment [7] it was 8.54% (inactive); in experiment [8], 19% (inactive). Moreover, in experiment [2], the inhibition of aggregation is 12.1% (inactive). Besides, the values for the nuclei count in experiment [2] and in experiment [3] were 102% and 120%, respectively. Besides, the figures for the fluorescence slope in experiment [4] and in experiment [6] were -0.579 (inactive) and 0.0111 (inactive), respectively. In addition, in experiment [5], the NADPH fluorescence slope is -3.8e-05 (inactive).

As to `O=C(C1CCN(S(=O)(=O)c2cccnc2)CC1)N1CCN(c2ccc(Cl)cc2)CC1`, in experiment [1], the cell count stood at 447. Also, the inhibition in experiment [1] is -1.6% (inactive); in experiment [3], -26.1% (inactive); in experiment [7], 7.3% (inactive); in experiment [8] it was -25.5% (inactive). In addition, the inhibition of aggregation in experiment [2] was 11.5% (inactive). In addition, the nuclei count in experiment [2] amounted to 109%; in experiment [3], 100%. The results for the fluorescence slope in experiment [4] and in experiment [6] were -0.447 (inactive) and 0.00572 (inactive), respectively. In addition, the NADPH fluorescence slope in experiment [5] was 3.3e-05 (inactive).

Turning to `CCOC(=O)C1CCN(C(=O)C2CCN(S(=O)(=O)c3cc(Cl)ccc3Cl)CC2)CC1`, in experiment [1], the cell count stood at 738. For the same compound, the inhibition in experiment [1] was -4.9% (inactive); in experiment [3] it was 4.5% (inactive); in experiment [7] it was 16% (inactive); in experiment [8] it was 9.65% (inactive). The inhibition of aggregation in experiment [2] is 14.8% (inactive). In addition, the nuclei count in experiment [2] turned out to be 91.3%; in experiment [3] it was 96.7%. In addition, the fluorescence slope in experiment [4] is -0.542 (inactive); in experiment [6] it was 0.00485 (inactive). Besides, the NADPH fluorescence slope in experiment [5] is 2.5e-05 (inactive).

For the compound `CC(=O)C1=C(N2CCCCC2)CCC1=O`, the cell count in experiment [1] was found to be 431. Besides, the inhibition in experiment [1] is 2.3% (inactive); in experiment [3], -0.5% (inactive); in experiment [7], 8.02% (inactive); in experiment [8], 11.2% (inactive). Moreover, the inhibition of aggregation in experiment [2] is -14.9% (inactive). Besides, the nuclei count in experiment [2] was determined as 100%; in experiment [3], 109%. Also, the figures for the fluorescence slope in experiment [4] and in experiment [6] were -0.328 (inactive) and 0.00689 (inactive), respectively. Besides, the NADPH fluorescence slope in experiment [5] is -1.9e-05 (inactive).

As for `Cc1c(=O)n(OCc2ccccn2)c2ccccc2[n+]1[O-]`, the cell count in experiment [1] was 208. Also, the inhibition in experiment [1] was -18.3% (inactive); in experiment [3], 14.4% (inactive); in experiment [7], 11.7% (inactive); in experiment [8] it was 16.8% (inactive). For the same compound, in experiment [2], the inhibition of aggregation is 27.8% (inactive). Also, the nuclei count was 112% in experiment [2] and 89.2% in experiment [3]. The fluorescence slope in experiment [4] was -0.412 (inactive); in experiment [6], 0.00625 (inactive). Moreover, the NADPH fluorescence slope in experiment [5] is -1.8e-05 (inactive).

Turning to `CCn1c(C(=O)OC)cc2c1ccn2-c1ccc(F)cc1`, the cell count in experiment [1] worked out at 648. In addition, the inhibition in experiment [1] is -2.6% (inactive); in experiment [3] it was -86.1% (inactive); in experiment [7], -52.7% (inactive); in experiment [8], -96.4% (inactive). In addition, the inhibition of aggregation in experiment [2] is 25% (inactive). Moreover, the nuclei count in experiment [2] was determined as 99.6%; in experiment [3], 105%. Moreover, the fluorescence slope is -0.61 (inactive) in experiment [4] and 0.00586 (inactive) in experiment [6]. For the same compound, the NADPH fluorescence slope in experiment [5] was -2e-05 (inactive).

Turning to `O=C(CCCC(=O)N(CC(=O)NC1CCCCC1)Cc1ccc2c(c1)OCO2)Nc1ccccn1`, the cell count in experiment [1] is 395. Further, the inhibition is 4.2% (inactive) in experiment [1], -237% (inactive) in experiment [3], 15.4% (inactive) in experiment [7] and 25.3% (inactive) in experiment [8]. In experiment [2], the inhibition of aggregation is -3% (inactive). The nuclei count was determined as 91% in experiment [2] and 110% in experiment [3]. Moreover, the fluorescence slope in experiment [4] is -0.479 (inactive); in experiment [6], 0.00636 (inactive). Moreover, the NADPH fluorescence slope in experiment [5] was 3.7e-05 (inactive).

Take `C=CCn1c(C)cc(C(=O)CSc2nc3ccccc3c(=O)[nH]2)c1C`: the cell count in experiment [1] was 278. Besides, the inhibition in experiment [1] is -0.8% (inactive); in experiment [3], -59.5% (inactive); in experiment [7] it was -41.3% (inactive); in experiment [8], -75.7% (inactive). For the same compound, the inhibition of aggregation in experiment [2] was 11.4% (inactive). Further, the nuclei count turned out to be 92% in experiment [2] and 104% in experiment [3]. For the same compound, the figures for the fluorescence slope in experiment [4] and in experiment [6] were -0.52 (inactive) and 0.0056 (inactive), respectively. For the same compound, the NADPH fluorescence slope in experiment [5] is -3.3e-05 (inactive).

For the origin of these results see PubChem BioAssay.
